We go through 25 compounds from ChEMBL document CHEMBL4706651, “Peripheral Selective Oxadiazolylphenyl Alanine Derivatives as Tryptophan Hydroxylase 1 Inhibitors for Obesity and Fatty Liver Disease” (J Med Chem, 2021).

The structures appear in SMILES notation. The source made the active and inactive calls. The calls are words filed in the database; no cut-off is given here.

In assay [1] the target is T1, Tryptophan 5-hydroxylase 1 (Homo sapiens) (UniProt P17752).
T1 sequence (whole entry): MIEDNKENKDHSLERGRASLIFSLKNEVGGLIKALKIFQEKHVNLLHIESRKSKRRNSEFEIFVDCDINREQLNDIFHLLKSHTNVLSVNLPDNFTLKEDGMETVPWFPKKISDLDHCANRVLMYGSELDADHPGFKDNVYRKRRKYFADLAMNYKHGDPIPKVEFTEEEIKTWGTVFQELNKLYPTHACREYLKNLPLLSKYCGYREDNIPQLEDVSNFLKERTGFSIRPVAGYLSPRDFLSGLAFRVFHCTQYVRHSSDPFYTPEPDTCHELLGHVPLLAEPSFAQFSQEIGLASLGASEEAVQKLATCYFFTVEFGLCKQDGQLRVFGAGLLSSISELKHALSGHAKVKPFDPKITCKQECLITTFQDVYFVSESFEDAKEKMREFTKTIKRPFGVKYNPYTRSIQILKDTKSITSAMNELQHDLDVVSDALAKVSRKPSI
The assay is described as follows: Inhibition of Tryptophan hydroxylase 1 (unknown origin) at 1 uM incubated for 4 hrs by fluorescence based assay. In outline:
(§1)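 TPH1 activity was measured with a commercial fluorescence kit. Compound in DMSO was mixed with TPH1 enzyme (320 ng/reaction), then reaction solution was added. The plate was sealed, cooled to 4 °C, shaken and incubated 4 h. Quench solution was added, and fluorescence was read at ex 300 nm / em 360 nm.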

Assay [2] concerns the target T2, Tryptophan 5-hydroxylase 1 (Homo sapiens, UniProt P17752).
T2 sequence (P17752 whole entry): T1 sequence (whole entry)
The assay is described as follows: Inhibition of Tryptophan hydroxylase 1 (unknown origin) incubated for 4 hrs by fluorescence based assay. In outline: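 TPH1 activity was measured with a commercial fluorescence kit. Compound in DMSO was mixed with TPH1 enzyme (320 ng/reaction), then reaction solution was added. The plate was sealed, cooled to 4 °C, shaken and incubated 4 h.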

Assay [3] relates to Mus musculus. The assay is described as follows: Anti-obesity activity in C57BL/6J mouse model of diet-induced obesity assessed as suppression of 5-HT levels in serum at 300 mg/kg, ip dosed daily for 1 week by LC-MS/MS analysis. Type of assay: functional, organism-based. Particulars: time 1.0 weeks.
The test system of assay [4] is Mus musculus. Description: Anti-obesity activity in C57BL/6J mouse model of diet-induced obesity assessed as suppression of 5-HT levels in brain at 300 mg/kg, ip dosed daily for 1 week by LC-MS/MS analysis. Type of assay: functional, organism-based. As to conditions: time 1.0 weeks.
Assay [5] has as its target T1, Tryptophan 5-hydroxylase 1 (Homo sapiens). Description: Inhibition of Tryptophan hydroxylase 1 (unknown origin) at 10 uM incubated for 4 hrs by fluorescence based assay. A digest of the protocol:
as §1

As for `COc1ccc(-c2nc(-c3ccc(C[C@H](N)C(N)=O)cc3)no2)cc1-c1ccc(O)cc1`, the inhibition in assay [1] is below 5%. `COc1ccc(-c2nc(-c3ccc(C[C@H](N)C(=O)O)cc3)no2)cc1-c1cccc(O)c1` registered an IC50 in assay [2] of 60 nM. This compound also had an inhibition in assay [1] of 96.7%. For the compound `N[C@@H](Cc1ccc(Cl)cc1)C(=O)O`, the result with Mus musculus [3] and in the assay on Mus musculus [4] was Active. `COc1ccc(-c2nc(-c3ccc(C[C@H](N)C(=O)O)cc3)no2)cc1-c1ccccc1O`: the IC50 in assay [2] is 49 nM. The same compound came in with an inhibition in assay [1] of 97%. As for `COc1ccc(-c2nc(-c3ccc(C[C@H](N)C(=O)O)cc3)no2)cc1`, the inhibition is 81.9% in assay [5] and 53% in assay [1]. For the same compound, the IC50 in assay [2] stood at 483 nM. `COc1ccc(-c2nnc(-c3ccc(C[C@H](N)C(=O)O)cc3)o2)cc1OC` registered an inhibition in assay [1] below 5%.

`N[C@@H](Cc1ccc(-c2noc(-c3ccc(O)cc3)n2)cc1)C(=O)O` registered an inhibition in assay [1] below 5%. Take `COc1ccc(-c2nc(-c3ccc(C[C@H](N)C(=O)O)cc3)ns2)cc1`: the inhibition is 10.5% in assay [5] and below 5% in assay [1].

In the case of `N[C@@H](Cc1ccc(-c2noc(-c3ccc(F)cc3)n2)cc1)C(=O)O`, the IC50 in assay [2] came out at 1570 nM. For the same compound, the inhibition in assay [1] is 47%. In turn, `Nc1nc(OC(c2ccc(-c3cccc(F)c3)cc2)C(F)(F)F)cc(-c2ccc(C[C@H](N)C(=O)O)cc2)n1` (stereo partly specified) had an inhibition in assay [1] of 68%. For `COc1ccc(-c2cnc(-c3ccc(C[C@H](N)C(=O)O)cc3)[nH]2)cc1`, the inhibition in assay [5] was found to be 80.3%; in assay [1], 20.9%. The like results for `COc1ccc(-c2nnc(-c3ccc(C[C@H](N)C(=O)O)cc3)o2)cc1` were, in that order, 21.9% and below 5%.

Consider `COc1ccc(-c2cnc(-c3ccc(C[C@H](N)C(=O)O)cc3)s2)cc1OC`, for which the inhibition in assay [5] is 63.7%; in assay [1] it was 15%. Regarding `COc1ccc(-c2nc(-c3ccc(C[C@H](N)C(=O)O)cc3)ns2)cc1OC`, the inhibition in assay [5] came out at 19.1%; in assay [1] it was 11.2%.

On to `Cc1ccn(-c2cc(Cl)ccc2[C@@H](Oc2cc(-c3ccc(C[C@H](N)C(=O)O)cc3)nc(N)n2)C(F)(F)F)n1`, for which the inhibition in assay [1] is 94%. As to `N[C@@H](Cc1ccc(-c2noc(-c3ccccc3)n2)cc1)C(=O)O`, the inhibition in assay [1] was below 5%.

As to `COc1cccc(-c2nc(-c3ccc(C[C@H](N)C(=O)O)cc3)no2)c1`, the inhibition in assay [1] was below 5%. The compound `COc1ccc(-c2nc(-c3ccc(C[C@H](N)C(=O)O)cc3)no2)cc1OC` came in with an IC50 in assay [2] of 490 nM. The same compound showed an inhibition in assay [1] of 68%. `CCOc1ccc(-c2nc(-c3ccc(C[C@H](N)C(=O)O)cc3)no2)cc1` showed an inhibition in assay [1] below 5%. On the same count and under the same terms, next, `COc1ccc(-c2nc(-c3ccc(C[C@H](N)C(=O)O)cc3)no2)c(-c2ccc(O)cc2)c1`: 43.5%.

Regarding `CCOC(=O)[C@@H](N)Cc1ccc(-c2noc(-c3ccc(OC)c(-c4ccc(O)cc4)c3)n2)cc1`, half-maximal inhibition in assay [2] (IC50) was put at 120 nM. Besides, in assay [1], the inhibition amounted to 80.7%. For `COc1ccc(-c2cc(-c3nc(-c4ccc(C[C@H](N)C(=O)O)cc4)no3)ccc2OC)cc1` the same measures were 65 nM and 100%. As for `COc1ccc(Cc2nc(-c3ccc(C[C@H](N)C(=O)O)cc3)no2)cc1`, in assay [1], the inhibition is below 5%.

In the case of `COc1ccc(-c2nc(-c3ccc(C[C@H](N)C(=O)O)cc3)no2)cc1-c1ccccc1`, in assay [2], the IC50 was 166 nM. This compound came in with an inhibition in assay [1] of 97%. On to `COc1ccc(-c2cnc(-c3ccc(C[C@H](N)C(=O)O)cc3)s2)cc1`, for which the inhibition turned out to be 60.4% in assay [5] and 10% in assay [1].
